Assay results as given in ChEMBL document CHEMBL1139516, “Optimization of amide-based inhibitors of soluble epoxide hydrolase with improved water solubility” (J Med Chem, 2005).
In brackets after ≈: the same amount, converted by molar mass.

How the values were obtained:
[1] = Partition coefficient (logP); type: physicochemical; conditions: octanol/water
How it was run: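 Calculated, not measured: Crippen's method estimate.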

[2] = Solubility in sodium phosphate buffer 0.1M, pH 7.4 at 25 +/-1.5 degree C; type: physicochemical; conditions: read-out: S
How it was run: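 Excess solid added to 0.1 M sodium phosphate pH 7.4 at 25 ± 1.5 °C. Suspension equilibrated by 1 h sonication, then 24 h shaking. Centrifuged 5 min at 200g. Absolute amount of dissolved compound then calculated.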

[3] = target: T1, Bifunctional epoxide hydrolase 2 (Homo sapiens, UniProt P34913); assay: Inhibitory concentration against human soluble epoxide hydrolase (sEH) at 0.24 uM
T1 sequence (P34913 whole entry): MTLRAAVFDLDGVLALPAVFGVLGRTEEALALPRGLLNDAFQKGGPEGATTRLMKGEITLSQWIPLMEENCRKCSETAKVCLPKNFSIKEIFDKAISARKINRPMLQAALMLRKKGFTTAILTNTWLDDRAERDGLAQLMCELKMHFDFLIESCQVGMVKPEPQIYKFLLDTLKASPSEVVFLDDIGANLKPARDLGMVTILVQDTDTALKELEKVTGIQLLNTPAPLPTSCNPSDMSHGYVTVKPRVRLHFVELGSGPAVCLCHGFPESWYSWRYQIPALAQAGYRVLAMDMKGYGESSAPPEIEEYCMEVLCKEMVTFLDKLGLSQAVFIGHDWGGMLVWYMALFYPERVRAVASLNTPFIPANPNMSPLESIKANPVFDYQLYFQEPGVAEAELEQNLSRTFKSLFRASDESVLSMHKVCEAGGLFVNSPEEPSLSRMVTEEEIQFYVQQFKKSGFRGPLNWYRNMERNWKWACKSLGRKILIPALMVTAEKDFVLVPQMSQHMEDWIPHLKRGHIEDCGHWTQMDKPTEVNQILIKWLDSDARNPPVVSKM

[4] = target: T2, Bifunctional epoxide hydrolase 2 (Mus musculus, UniProt P34914); assay: Inhibitory concentration against mouse soluble epoxide hydrolase (sEH) at 0.12 uM
T2 sequence (P34914 whole entry): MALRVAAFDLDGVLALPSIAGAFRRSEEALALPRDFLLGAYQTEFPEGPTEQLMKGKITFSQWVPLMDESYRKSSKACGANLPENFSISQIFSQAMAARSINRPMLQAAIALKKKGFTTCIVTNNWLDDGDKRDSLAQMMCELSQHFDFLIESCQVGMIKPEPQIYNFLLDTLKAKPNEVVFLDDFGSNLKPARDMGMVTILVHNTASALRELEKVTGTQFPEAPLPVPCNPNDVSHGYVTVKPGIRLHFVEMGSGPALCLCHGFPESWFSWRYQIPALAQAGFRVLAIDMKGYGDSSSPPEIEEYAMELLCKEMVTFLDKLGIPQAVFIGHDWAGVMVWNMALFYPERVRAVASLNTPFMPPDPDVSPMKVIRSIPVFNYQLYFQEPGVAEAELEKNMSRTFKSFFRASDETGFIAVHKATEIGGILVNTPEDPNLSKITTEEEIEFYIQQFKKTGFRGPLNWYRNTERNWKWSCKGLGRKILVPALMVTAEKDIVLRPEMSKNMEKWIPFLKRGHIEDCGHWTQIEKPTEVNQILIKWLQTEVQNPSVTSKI
How it was run: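 Recombinant murine enzyme, baculovirus-expressed, affinity-purified (≥97% pure). 0.12 μM enzyme preincubated with inhibitor 5 min at 30 °C in 0.1 M sodium phosphate pH 7.4 with 0.1 mg/mL BSA. Racemic 4-nitrophenyl-trans-2,3-epoxy-3-phenylpropyl carbonate added at 40 μM. 4-Nitrophenolate formation read at 405 nm over 1 min, 30 °C. Run in triplicate. IC50 regressed from ≥5 points, at least two on each side in the linear region.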

| SMILES | logP [1] | solubility [2] [µg/mL] | IC50 [3] [µM] | IC50 [4] [µM] | logP ([1]; read-out: logP) |
| --- | --- | --- | --- | --- | --- |
| CCCCCCC(O)CCCNC(=O)NC12CC3CC(CC(C3)C1)C2 (configuration not stated) |  |  | 0.13 | 0.05 |  |
| O=C(Nc1ccccc1CO)NC1CCCCC1 |  |  | > 100 | > 100 |  |
| CCCCCCCCCCNC(=O)NC12CC3CC(CC(C3)C1)C2 |  | 0.5 (≈ 1.49 µM) | 0.11 |  | 4.76 |
| COc1ccc(NC(=O)CC2CCCCC2)cc1 |  |  | 6.2 |  |  |
| O=C(CC1CCCCC1)Nc1ccccc1CO |  |  | > 100 | > 100 |  |
| CCCCCCCCCCCC(=O)NC12CC3CC(CC(C3)C1)C2 |  | 0.42 (≈ 1.26 µM) |  |  | 5.52 |
| CCCCCCCCCCNC(=O)CC12CC3CC(CC(C3)C1)C2 |  | 0.32 (≈ 0.959 µM) |  |  | 5.64 |
| O=C(Cc1ccccc1CO)NC1CCCCC1 |  |  | > 100 | > 100 |  |

Results, then the compound that gave them:

| logP [1] | solubility [2] [µg/mL] | IC50 [3] [µM] | IC50 [4] [µM] | logP ([1]; read-out: logP) | SMILES |
| --- | --- | --- | --- | --- | --- |
| 2.77 | 1.44 (≈ 4.11 µM) |  |  |  | CCCCCOC(=O)CCCNC(=O)NC12CC3CC(CC(C3)C1)C2 |
|  | 15.1 (≈ 43.2 µM) |  |  | 3.53 | CCCCCOC(=O)CCCCC(=O)NC12CC3CC(CC(C3)C1)C2 |
|  | 17.4 (≈ 49.8 µM) |  |  | 3.66 | CCCCCOC(=O)CCCNC(=O)CC12CC3CC(CC(C3)C1)C2 |
|  |  | 9.4 | 2.8 |  | CCCCCOC(=O)CCCNC(=O)C12CC3CC(CC(C3)C1)C2 |
|  |  | > 100 | > 100 |  | CCCCCOC(=O)CCCNC(=O)Oc1cccc(Cl)c1 |
|  |  | > 100 | > 100 |  | CCCCCOC(=O)CCCOC(=O)Cc1cccc(Cl)c1 |
|  |  | > 100 | > 100 |  | CCCCCOC(=O)CCCOC(=O)Oc1cccc(Cl)c1 |
|  |  | 25.2 | 17.4 |  | CCCCCOC(=O)CCCOC(=O)Nc1cccc(Cl)c1 |
